Reference: ChEMBL document CHEMBL3751796, “Structure-Based Discovery of Novel Cyclophilin A Inhibitors for the Treatment of Hepatitis C Virus Infections” (J Med Chem, 2015)

Tests used:
[1] = Cytotoxicity against mock-infected human Huh7.5 cells assessed as reduction in cell viability incubated for 5 hrs by MTT assay; format: cell-based, Huh-7; settings: mock-infected Huh7.5 cells
How it was run: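 Mock-infected Huh7.5 cells run alongside the JFH1-Luc antiviral assay with 3-fold serial dilutions. Viability read by MTT assay to give CC50.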

[2] = system: Hepatitis C virus; test: Antiviral activity against recombinant HCV genotype 2a JFH1 infected in human […] for 5 hrs measured on day 3 post infection by luciferase reporter gene assay; format: functional, organism-based, Hepacivirus hominis; settings: JFH-1, Huh-7
How it was run: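 Huh7.5 cells infected with JFH1-Luc virus (MOI 0.004) for 5 h at 37 °C with 3-fold serial dilutions of compound. Renilla luciferase read from lysates on day 3 postinfection to derive EC50.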

[3] = Selectivity index, ratio of CC50 for mock-infected human Huh7.5 cells to EC50 for recombinant HCV genotype 2a JFH1; parameters: species or system Huh-7
How it was run: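 Huh7.5 cells infected with JFH1-Luc virus (MOI 0.004, 5 h, 37 °C) in the presence of 3-fold serial dilutions. EC50 came from Renilla luciferase on day 3. CC50 came from MTT viability of mock-infected Huh7.5 cells treated in parallel. SI = CC50/EC50.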

COc1ccc(N(C(=O)c2cc(C)ccc2C)C(C(=O)NC2CCCCC2)c2ccc([N+](=O)[O-])cc2)cc1OC (configuration not stated)
CC50 at 5 h [1]: 68.3 µM | EC50 [2]: 7.9 µM | Ratio CC50/EC50 [3]: 8.6

COc1ccc(N(C(=O)Cc2c[nH]c3ccccc23)C(C(=O)NC2CCCCC2)c2ccc(F)cc2)cc1 (configuration not stated)
CC50 at 5 h [1]: 63.6 µM | EC50 [2]: 26.5 µM | Ratio CC50/EC50 [3]: 2.4

COc1cc(C(C(=O)NC2CCCCC2)N(C(=O)Cc2c[nH]c3ccccc23)c2ccccc2)cc(OC)c1OC (configuration not stated)
CC50 at 5 h [1]: 36.8 µM | EC50 [2]: 16.3 µM | Ratio CC50/EC50 [3]: 2.2

COc1ccc(CCN(C(=O)c2ccccc2)C(C(=O)NC2CCCCC2)c2ccc([N+](=O)[O-])cc2)cc1OC (configuration not stated)
CC50 at 5 h [1]: > 100 µM | EC50 [2]: 8.9 µM | Ratio CC50/EC50 [3]: >11.2

COc1ccc(N(C(=O)Cc2c[nH]c3ccccc23)C(C(=O)NC2CCCCC2)c2ccc(OC)c(OC)c2OC)cc1OC (configuration not stated)
CC50 at 5 h [1]: 27.1 µM | EC50 [2]: > 27.1 µM

CC(=O)N(c1ccc(C(C)C)cc1)C(C(=O)NC1CCCCC1)c1ccc(Cl)cc1 (configuration not stated)
CC50 at 5 h [1]: 89.2 µM | EC50 [2]: 10.8 µM | Ratio CC50/EC50 [3]: 8.2

CCCCCNC(=O)C(c1ccc2c(c1)OCO2)N(C(=O)CCCC)c1ccc(OC)c(OC)c1 (configuration not stated)
CC50 at 5 h [1]: 32.2 µM | EC50 [2]: > 32.2 µM

COc1ccc(N(C(=O)Cc2c[nH]c3ccccc23)C(C(=O)NC2CCCCC2)c2ccc([N+](=O)[O-])cc2)cc1 (configuration not stated)
CC50 at 5 h [1]: 8.5 µM | EC50 [2]: 2.5 µM | Ratio CC50/EC50 [3]: 3.4

COc1ccc(CCC(=O)N(c2ccc(OC)c(OC)c2)C(C(=O)NC2CCCCC2)c2ccc(Cl)cc2)cc1 (configuration not stated)
CC50 at 5 h [1]: 57.4 µM | EC50 [2]: 31.1 µM | Ratio CC50/EC50 [3]: 1.8

COc1ccc(N(C(=O)c2cccc(C)c2C)C(C(=O)NC2CCCCC2)c2ccc(O)cc2)cc1OC (configuration not stated)
CC50 at 5 h [1]: 69.8 µM | EC50 [2]: 11.4 µM | Ratio CC50/EC50 [3]: 6.1

CC(C)c1ccc(N(C(=O)c2ccccc2)C(C(=O)NC2CCCCC2)c2ccc(Cl)cc2)cc1 (configuration not stated)
CC50 at 5 h [1]: 64.5 µM | EC50 [2]: 6.7 µM | Ratio CC50/EC50 [3]: 9.6

COc1cccc(CCC(=O)N(c2ccc(OC)c(OC)c2)C(C(=O)NC2CCCCC2)c2ccc(O)cc2)c1 (configuration not stated)
CC50 at 5 h [1]: 51.5 µM | EC50 [2]: 15.5 µM | Ratio CC50/EC50 [3]: 3.3

COc1ccc(C(C(=O)NC2CCCCC2)N(C(=O)Cc2c[nH]c3ccccc23)c2ccccc2)cc1OC (configuration not stated)
CC50 at 5 h [1]: 22.5 µM | EC50 [2]: > 22.3 µM

COc1ccc(CCC(=O)N(c2ccc(Br)cc2)C(C(=O)NC2CCCCC2)c2ccc([N+](=O)[O-])cc2)cc1 (configuration not stated)
CC50 at 5 h [1]: 9.8 µM | EC50 [2]: 6.1 µM | Ratio CC50/EC50 [3]: 1.6

COc1cccc(CCN(C(=O)c2ccc(Cl)nc2)C(C(=O)NC2CCCCC2)c2ccc([N+](=O)[O-])cc2)c1 (configuration not stated)
CC50 at 5 h [1]: > 100 µM | EC50 [2]: 7.2 µM | Ratio CC50/EC50 [3]: >13.8

COc1ccc([N+](=O)[O-])c(C(=O)N(CCc2ccc(OC)c(OC)c2)C(C(=O)NC2CCCCC2)c2ccc([N+](=O)[O-])cc2)c1 (configuration not stated)
CC50 at 5 h [1]: > 100 µM | EC50 [2]: 34.8 µM | Ratio CC50/EC50 [3]: >2.8

O=C(NC1CCCCC1)C(c1ccc(Cl)cc1)N(C(=O)Cc1c[nH]c2ccccc12)c1ccccc1 (configuration not stated)
CC50 at 5 h [1]: 10.2 µM | EC50 [2]: 3.3 µM | Ratio CC50/EC50 [3]: 3.1

NC(=O)c1ncn([C@@H]2O[C@H](CO)[C@@H](O)[C@H]2O)n1 [RIBAVIRIN]
CC50 at 5 h [1]: > 100 µM | EC50 [2]: 16.3 µM | Ratio CC50/EC50 [3]: >6.1

COc1ccccc1N(C(=O)Cc1c[nH]c2ccccc12)C(C(=O)NC1CCCCC1)c1cc(OC)c(OC)c(OC)c1 (configuration not stated)
CC50 at 5 h [1]: 23.2 µM | EC50 [2]: > 23.2 µM

COc1ccc(CCC(=O)N(c2ccc(C(C)C)cc2)C(C(=O)NC2CCCCC2)c2ccc(Cl)cc2)cc1 (configuration not stated)
CC50 at 5 h [1]: > 100 µM | EC50 [2]: > 100 µM

O=C(NC1CCCCC1)C(c1ccccc1)N(C(=O)Cc1c[nH]c2ccccc12)c1ccccc1 (configuration not stated)
CC50 at 5 h [1]: 30.5 µM | EC50 [2]: > 30.5 µM
